Here are results for one molecule from ChEMBL document CHEMBL2176974, “A bactericidal guanidinomethyl biaryl that alters the dynamics of bacterial FtsZ polymerization” (J Med Chem, 2012).

Positions count from the first letter of the chain named. Converted amounts (≈) assume the structure as drawn. The source made the active and inactive calls. The rule behind the calls is not given here.

The target of test [1] is Tubulin beta chain (Sus scrofa) (UniProt P02554). Put plainly: Effect on MAP-rich pig beta-tubulin polymerization at 40 ug/mL by microtiter plate-based light scattering assay. Put shortly:
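MAP-rich porcine tubulin (70% β-tubulin, 30% MAPs) at 2 mg/mL with 1 mM GTP. Buffer was 80 mM PIPES·NaOH pH 7.0, 2 mM MgCl₂, 1 mM EGTA. Light scattering was followed as A340 continuously at 37 °C for 60 min, against a DMSO vehicle.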

Test [2] concerns Staphylococcus aureus. Put plainly: Antimicrobial effect against 3x10^9 CFU/ml methicillin-sensitive Staphylococcus aureus 8325-4 at 4 to 32 times MIC assessed as incidence of colonies growth measured after 24 incubation by large inoculation approach based drug resistance detection method. The class given is functional, organism-based. A digest of the protocol:
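Inoculum count checked on nonselective plates. Incubated at 37 °C and examined after 24 h and daily thereafter. Mutation frequency = colonies on selective plates / total bacteria plated.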

Test [3] concerns Staphylococcus aureus. The test can be described thus: Antimicrobial effect against methicillin-sensitive Staphylococcus aureus 8325-4 assessed as changes in MIC measured after 12 incubation cycles by stepwise broth microdilution method relative to initial compound MIC. The class given is functional, organism-based. A digest of the protocol:
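Stepwise resistance selection. S. aureus 8325-4 at 10⁵ CFU/mL was inoculated into 2-fold increasing compound concentrations and incubated 24 h at 37 °C. Aliquots from the well with the highest concentration still showing growth (2-fold below MIC) seeded a new serial 2-fold dilution plate. This was repeated for multiple cycles, with MIC determined each cycle.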
On the technique in general: In broth dilution the organism is exposed to a series of concentrations in liquid medium.

For test [4], the system named is Staphylococcus aureus. Put plainly: Bactericidal activity against methicillin-sensitive Staphylococcus aureus 8325-4 at 8 times MIC measured within 6 hrs post dose for 24 hrs assessed as log reduction in bacterial CFU by time kill study. It is filed as functional. Put shortly: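 Exponentially growing S. aureus 8325-4 was diluted in CAMH broth to 10⁵–10⁶ CFU/mL. […] Samples taken at 2, 4 and 6 h were pelleted or diluted, then plated on TSA. Colonies were counted after 24 h at 37 °C. Points are the mean of two independent measurements.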

In another test the test system is Enterococcus faecalis. The test can be described thus: microbe, parasite or virus in culture. The class given is functional. Conditions: ATCC 51575, 24 h.
The subject of test [5] is Staphylococcus aureus. The test can be described thus: Antimicrobial activity against methicillin-resistant Staphylococcus aureus Mu3 incubated for 24 hrs by broth microdilution method. The class given is functional. Particulars: Mu3, 24 h.
The test system of test [6] is T1, Cell division protein FtsZ (Staphylococcus aureus), P0A031 [G196A].
T1 sequence (whole entry): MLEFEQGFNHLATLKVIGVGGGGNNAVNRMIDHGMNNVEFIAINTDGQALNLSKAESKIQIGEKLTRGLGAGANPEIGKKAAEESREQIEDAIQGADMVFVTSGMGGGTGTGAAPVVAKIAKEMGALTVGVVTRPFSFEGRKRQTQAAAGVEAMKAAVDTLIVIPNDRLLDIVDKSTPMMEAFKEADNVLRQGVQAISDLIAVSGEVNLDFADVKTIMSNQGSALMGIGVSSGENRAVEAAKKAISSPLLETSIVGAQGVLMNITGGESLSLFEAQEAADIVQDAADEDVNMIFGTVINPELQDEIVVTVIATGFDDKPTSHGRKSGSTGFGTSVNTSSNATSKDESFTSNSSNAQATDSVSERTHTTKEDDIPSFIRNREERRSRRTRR
Put plainly: Binding affinity to Staphylococcus aureus FtsZ G196A mutant self-polymerization at 20 ug/mL by microtiter plate-based light scattering assay.

Test [7] relates to T2, Cell division protein FtsZ (Staphylococcus aureus), P0A031 [I228R].
T2 sequence (whole entry): T1 sequence (whole entry) with A196G, I228R
Put plainly: Binding affinity to Staphylococcus aureus FtsZ I228R mutant self-polymerization at 20 ug/mL by microtiter plate-based light scattering assay.

The subject of test [8] is T3, Cell division protein FtsZ (Staphylococcus aureus), P0A031 [E185A].
T3 sequence (whole entry): T1 sequence (whole entry) with E185A, A196G
Put plainly: Binding affinity to Staphylococcus aureus FtsZ E185A mutant self-polymerization at 10 ug/mL by microtiter plate-based light scattering assay.

Test [9] addresses T4, Cell division protein FtsZ (Escherichia coli K-12) (UniProt P0A9A6).
T4 sequence (whole entry): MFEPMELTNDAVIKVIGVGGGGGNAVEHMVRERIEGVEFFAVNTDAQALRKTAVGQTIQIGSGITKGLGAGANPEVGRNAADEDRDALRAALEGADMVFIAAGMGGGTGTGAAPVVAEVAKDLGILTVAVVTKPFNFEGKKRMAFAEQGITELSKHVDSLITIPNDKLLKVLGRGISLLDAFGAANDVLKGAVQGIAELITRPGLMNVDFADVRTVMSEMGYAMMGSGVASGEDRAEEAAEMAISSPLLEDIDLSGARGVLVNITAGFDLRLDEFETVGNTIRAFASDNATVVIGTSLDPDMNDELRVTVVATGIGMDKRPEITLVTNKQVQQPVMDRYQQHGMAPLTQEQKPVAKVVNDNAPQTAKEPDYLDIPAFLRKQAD
The test can be described thus: Binding affinity to Escherichia coli FtsZ at 40 uM by fluorescence anisotropy BoGTPgammaS competition assay. A digest of the protocol: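 Competition with fluorescent BoGTPγS. BoGTPγS (1 μM final) was mixed with 5 μM FtsZ and compound or unlabeled GTP at 0–40 μM. Buffer was 50 mM Tris·HCl pH 7.4, 50 mM KCl, 2 mM magnesium acetate. After 5 min at 25 °C, anisotropy was read at excitation 488 nm and emission 510 nm, in triplicate and averaged.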

The target of test [10] is T4, Cell division protein FtsZ (Escherichia coli K-12). The test can be described thus: Stimulation of Escherichia coli FtsZ self-polymerization by microtiter plate-based light scattering assay.
Test [11] is described as follows: Selectivity index, ratio of Kd for Enterococcus faecalis FtsZ to Kd for Escherichia coli FtsZ. A digest of the protocol: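 Buffer was 50 mM Tris·HCl pH 7.4, 50 mM KCl, 2 mM magnesium acetate. Kd came from nonlinear least-squares fits, and the index is the ratio of the two Kd values.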

Sequence of Tubulin beta chain (Sus scrofa) (P02554 whole entry): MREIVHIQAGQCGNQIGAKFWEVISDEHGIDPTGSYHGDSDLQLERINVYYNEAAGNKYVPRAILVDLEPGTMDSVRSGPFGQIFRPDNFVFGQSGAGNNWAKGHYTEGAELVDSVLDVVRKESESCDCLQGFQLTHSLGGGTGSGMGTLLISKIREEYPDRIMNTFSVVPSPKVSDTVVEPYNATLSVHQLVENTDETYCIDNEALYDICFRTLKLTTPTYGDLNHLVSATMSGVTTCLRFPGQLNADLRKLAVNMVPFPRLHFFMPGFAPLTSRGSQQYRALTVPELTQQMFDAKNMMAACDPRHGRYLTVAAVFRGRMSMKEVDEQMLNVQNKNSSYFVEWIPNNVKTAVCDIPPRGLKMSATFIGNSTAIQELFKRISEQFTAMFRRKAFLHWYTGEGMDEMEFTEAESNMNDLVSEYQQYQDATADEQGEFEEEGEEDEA

Take `CC(C)(C)c1ccc(-c2cccc(CNC(=N)N)c2)cc1`: the outcome in test [1], in test [8] and in test [9] was inactive. The outcome (with Staphylococcus aureus [2]; in the test on Staphylococcus aureus [3]; in [6]; in test [7]) was Active. Moreover, in the test on Staphylococcus aureus [4], the FC is recorded as 4. For the same molecule, the MIC with Enterococcus faecalis was 4 µg/mL (≈ 14.2 µM); in the test with Staphylococcus aureus [5] it was 1 µg/mL (≈ 3.55 µM). The Activity result in test [10] is “Dose-dependent effect”. Also, in test [11], the Ratio was 6.
